Columns and labels:
[1] = Activity of CMY-2 by spectrophotometry
In short: (§1)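 CMY β-lactamases purified from sonicated, ultracentrifuge-clarified extracts of E. coli DH5α clones (pB-cmy36, pB-cmy2) by Q- then S-Sepharose ion exchange (>90% pure by SDS-PAGE); steady-state hydrolysis kinetics measured spectrophotometrically, CMY-2 run in parallel.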

[2] = Ratio of Kcat to Km of CMY-2 by spectrophotometry; in short: as §1

Structure (SMILES)	Km [1] [µM]	kcat [1] [s⁻¹]	kcat/Km [2] [M⁻¹ s⁻¹]
O=C(Cc1cccs1)N[C@@H]1C(=O)N2C(C(=O)[O-])=C(C[n+]3ccccc3)CS[C@H]12	120	300	2.5e+06
CO/N=C(\C(=O)N[C@@H]1C(=O)N2C(C(=O)O)=C(COC(C)=O)CS[C@H]12)c1csc(N)n1		< 0.01	
CC1(C)S[C@@H]2[C@H](NC(=O)Cc3ccccc3)C(=O)N2[C@H]1C(=O)O	0.4	10	2.5e+07
O=C(Cc1cccs1)N[C@@H]1C(=O)N2C(C(=O)O)=C(/C=C/c3ccc([N+](=O)[O-])cc3[N+](=O)[O-])CS[C@H]12	10	980	9.8e+07

Reference: ChEMBL document CHEMBL1629653, “CMY-31 and CMY-36 cephalosporinases encoded by ColE1-like plasmids” (Antimicrob Agents Chemother, 2009)
